Compounds with a hit are over-represented: about 3.5% of the library has one in this group of screens.
MrgX1 allo act = positive allosteric modulators of MrgX1, primary screen, HEK293 cells, Fluo-4 calcium flux; B-score at 10 µM; hit rate 0.63% among 310,000; FDSS; hits give high values; AID 588675, 2011;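 active = plate-corrected calcium response at least 3 library SD above typical, normal starting fluorescence, not activating the receptor alone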;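 also: compound read alongside a low EC10 to EC30 dose of BAM8-22 agonist; peak minus trough fluorescence over baseline measured at the second addition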
Target sequence (Q96LB2 whole entry, looked up): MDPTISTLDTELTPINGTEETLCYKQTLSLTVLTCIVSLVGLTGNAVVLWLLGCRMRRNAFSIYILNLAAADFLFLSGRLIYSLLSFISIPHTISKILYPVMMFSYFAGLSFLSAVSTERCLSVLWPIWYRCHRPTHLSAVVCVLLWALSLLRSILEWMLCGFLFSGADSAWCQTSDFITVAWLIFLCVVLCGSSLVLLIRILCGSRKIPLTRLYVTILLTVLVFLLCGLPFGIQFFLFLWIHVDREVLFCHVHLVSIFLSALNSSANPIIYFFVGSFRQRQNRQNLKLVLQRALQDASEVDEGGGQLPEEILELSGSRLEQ
MrgX1 antag = antagonists of human MrgX1 receptor, primary screen, HEK293 cells, Fluo-4 calcium flux. B-score at 10 µM. BAM8-22 antagonism; hits give low values. AID 588676, 2011. hit rate 1.3% among 310,000. Mas-related G-protein coupled receptor member X1 (Homo sapiens), Q96LB2;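 active = calcium-response B-score plate-corrected more than 3 library SD below zero, starting fluorescence within 5 deviations, no agonist response on first addition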;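 also: peak minus trough fluorescence over baseline after final BAM8-22 challenge near maximal dose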
RGS4 inh = RGS4 inhibitors, primary screen, cell-based, HEK293 M3R inducible RGS4, calcium flux | Fluo-4 calcium flux; hits give high values; triggered by carbachol at its EC20 | B-score at 10 µM | hit rate 0.45% among 310,000 | AID 463165, 2010;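 active = B-score, a plate-corrected calcium signal, over three deviations above library mean, with baseline fluorescence within five deviations of library mean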;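 also: RGS4 expression induced by doxycycline in cells with stable M3 receptor; B-score is computed from the integrated fluorescence ratio over baseline after carbachol; higher B-score means a larger calcium signal and so more RGS4 inhibition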
Target sequence (P49798 whole entry, looked up): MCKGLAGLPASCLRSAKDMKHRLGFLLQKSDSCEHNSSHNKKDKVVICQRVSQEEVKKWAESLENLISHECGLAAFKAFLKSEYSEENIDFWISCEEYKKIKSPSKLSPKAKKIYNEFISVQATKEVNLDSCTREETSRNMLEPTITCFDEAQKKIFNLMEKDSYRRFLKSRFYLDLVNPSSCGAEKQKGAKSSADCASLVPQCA
MrgX1 agonist = agonists of human MrgX1 receptor, primary screen, HEK293 cells, Fluo-4 calcium flux; Mas-related G-protein coupled receptor member X1 (Homo sapiens), Q96LB2; Fluo-4 calcium fluorescence, agonist mode; hits give high values; B-score at 10 µM; hit rate 0.44% among 310,000; AID 588627, 2011;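 active = calcium response B-score plate-corrected fluorescence ratio at least 3 library SD, with starting fluorescence B-score inside 5 SD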
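Test system: HEK293 cells stably expressing human MrgX1 receptor; Input: fifteen thousand cells per well; Dosing: compound delivered in addition one of three; Schedule: overnight seeding, then 1 h dark dye loading; Technique: Fluo-4 NW calcium fluorescence; Measure: B-scored fluorescence response ratio; Controls: positive and negative controls per plate.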
RGS4 act = RGS4 potentiators or activators, primary screen, cell-based, HEK293 M3R inducible RGS4, calcium flux. carbachol calcium flux Fluo4; hits give low values. B-score at 10 µM. hit rate 0.92% among 310,000. AID 463111, 2010;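 active = B-score of the integrated calcium signal more than 4 SD below the library mean, with starting fluorescence not abnormally high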;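 also: negative B-score means reduced calcium response which marks RGS4 activation or potentiation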
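test system = HEK293 cells with stable M3R and inducible RGS4 | schedule = recording 10 s baseline at 1 Hz, 100 s post-agonist | technique = Fluo4-AM (2 µM) calcium-flux fluorescence, kinetic read | measure = Agonist-evoked peak-minus-minimum fluorescence over baseline, integrated ratio, B score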
MrgX1 ant reconf = MrgX1 receptor antagonists, duplicate retest, confirmation, HEK293 cells, Fluo-4 calcium flux; shares compounds with MrgX1 antag; BAM8-22 calcium flux; hits give low values; remaining BAM8-22 calcium response % of control (hits give low values), % at 10 µM; hit rate 19% among 2,300;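 active = remaining agonist calcium response no higher than 100% minus 3 SD of agonist-only control wells, with starting fluorescence near control levels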;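 also: agonist BAM8-22 given at a near maximal EC90 to ECmax level; peak minus minimum fluorescence divided by baseline after agonist addition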
HEK293 Ca flux = nonspecific calcium signal in parental HEK293, confirmation, counter-screen for MrgX1 antagonist project, parental HEK293 cells, Fluo-4 calcium flux; AID 624111, 2012; fluorescence ratio F(max-min)/F0 at 10 µM; shares compounds with MrgX1 antag; hit rate 2% among 4,000; Fluo-4 calcium fluorescence, FDSS;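 active = duplicate-averaged calcium fluorescence ratio at least three times the standard deviation of buffer wells, a nonspecific response in parental cells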
HEK293 Ca counter = calcium response in parental HEK293 cells, primary screen, counter-screen for MrgX1 allosteric activator project, cell-based, Fluo-4 calcium flux, duplicate | shares compounds with MrgX1 antag | fluorescence ratio F(max-min)/F0 at 10 µM | hit rate 0.4% among 4,000 | Fluo-4 fluorescence ratio; hits give high values;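 active = calcium fluorescence ratio, averaged over duplicates, at least 3 SD of the buffer-well ratio, meaning a nonspecific response in receptor-free cells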;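 also: untransfected parental HEK293 lacking MrgX1 used as counterscreen for MrgX1 allosteric activators; fluorescence change taken during the second addition on a kinetic imager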
HEK293 Ca cntr2 = calcium response in parental HEK293 cells, primary screen, counter-screen for MrgX1 agonist project, cell-based, Fluo-4 calcium flux, duplicate, agonist mode; hit rate 8.7% among 4,000; shares compounds with MrgX1 antag; fluorescence ratio F(max-min)/F0 at 10 µM; Fluo-4 calcium fluorescence (FDSS); hits give high values;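 active = calcium fluorescence ratio at least three times the spread of buffer wells, meaning a non-specific response in parental cells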
Numbers stand for hits; - = inactive; . = not tested or not shown.

SMILES | MrgX1 allo act | MrgX1 antag | RGS4 inh | MrgX1 agonist | RGS4 act | MrgX1 ant reconf | HEK293 Ca flux | HEK293 Ca counter | HEK293 Ca cntr2
CC1Cc2ccccc2N1C(=O)c1ccc(N2CCCCC2)c([N+](=O)[O-])c1 (stereo not given) | - | -11 | - | - | - | - | - | - | -
CCN=C1SC(C(=O)Nc2ccc(Cl)c(Cl)c2)CC(=O)N1CC (stereo not given) | - | - | - | - | - | . | . | . | .
COC(=O)C1CCN(S(=O)(=O)c2ccc(NC(C)=O)cc2)CC1 | - | - | - | - | - | . | . | . | .
CCOC(=O)C1CCCN(C(=O)CCc2ccccc2)C1 (stereo not given) | - | -6.09 | - | - | - | - | - | - | -
Clc1ccc(-c2cc3ccccc3nc2N2CCCC2)cc1 | - | - | - | - | - | . | . | . | .
CN(C)c1ccc(/C=C/c2ccc3ccccc3n2)cc1 | - | -6.9 | - | - | - | - | 0.55 | - | -
O=C(NCCSCc1ccco1)Nc1cc(Cl)cc(Cl)c1 | - | -5.4 | - | - | - | 68% | - | - | -
Cc1cc(N2CCN(C)CC2)nc2ccc(NC(=O)c3ccc(Br)o3)cc12 | - | - | - | - | - | . | . | . | .
Cc1c(-c2ccccc2)oc2c(C(=O)OCC(=O)Nc3ccc(C(N)=O)cc3)cccc2c1=O | - | - | - | - | - | . | . | . | .
CC(=O)N[C@@H](Cc1ccc(O)cc1)CN1C(N)=NC[C@@H]1CC(C)C | - | - | - | - | - | . | . | . | .
Cc1ccc(NC(=O)CN(C)C(=O)COC(=O)CNS(=O)(=O)c2ccc(F)c(F)c2F)cc1 | - | - | - | - | - | . | . | . | .
CS(=O)(=O)N1CCCC(C(=O)NCc2ccco2)C1 (stereo not given) | - | -5.1 | - | - | - | - | - | - | -
CCCCNC(=O)COC(=O)c1ccc(C)c(NC(=O)c2ccco2)c1 | - | - | - | - | - | . | . | . | .
CC(=O)NC(CC(=O)NCCc1ccccc1)c1ccccc1 (stereo not given) | - | -4.9 | - | - | - | - | - | - | -
O=C1CC2(CCN(C(=O)C3CC(=O)N(c4ccc(F)cc4)C3)CC2)Oc2ccccc21 (stereo not given) | - | - | - | - | - | . | . | . | .
Cc1nc(Nc2ccccc2)sc1C(=O)c1ccc(F)cc1 | - | - | - | - | - | . | . | . | .
CCC1Sc2ccccc2N(CC(=O)NC2CC2)C1=O (stereo not given) | - | -7 | - | - | - | - | - | - | -
Cc1nc(NCc2ccccn2)c2c3c(sc2n1)CCCC3 | - | -5.2 | - | - | - | - | - | - | -
CC(=O)NC1CC2CCCC(C1)N2S(=O)(=O)c1ccccc1 (stereo not given) | - | -8.8 | - | - | - | - | - | - | -
CCC(Sc1nc2c(cnn2-c2ccccc2)c(=O)[nH]1)C(=O)OC (stereo not given) | - | -5.2 | - | - | - | 82% | - | - | -
O=C(NCc1ccccc1)c1cc[n+](CC(=O)c2cccs2)cc1 | - | - | - | - | - | . | . | . | .
O=C(NCCc1cn2ccsc2n1)c1cccs1 | - | -6.3 | - | - | - | - | - | - | -
CC(CN1CCCCC1)OC(=O)c1ccc2c(c1)OCO2 (stereo not given) | - | - | - | - | - | . | . | . | .
Cn1cnnc1SCC(=O)Nc1ccc(OC(F)F)cc1 | - | -4.9 | - | - | - | 84% | - | - | -
COc1ccccc1CNC(=O)C(=O)NCC1CCCN1S(=O)(=O)c1cccs1 (stereo not given) | - | -4.8 | - | - | - | 83% | - | - | -
SMILES | MrgX1 allo act | MrgX1 antag | RGS4 inh | MrgX1 agonist | RGS4 act | MrgX1 ant reconf | HEK293 Ca flux | HEK293 Ca counter | HEK293 Ca cntr2
Cc1ccc(S(=O)(=O)N2CCCC2CNC(=O)C(=O)NCc2ccccn2)cc1 (stereo not given) | - | -7.1 | - | - | - | - | - | - | -
CCOC(=O)N1CCN(C(=O)c2c(N)no[n+]2[O-])CC1 | - | - | - | - | - | . | . | . | .
NC(=S)Nc1cc2ccccc2c2ccccc12 | - | -4.8 | - | - | - | - | - | - | -
CC1=NN(c2ccc([N+](=O)[O-])cc2)C(=O)/C1=C\N(C)C | - | - | - | - | - | . | . | . | .
Cc1ccc(S(=O)(=O)N(CC(=O)Nc2ccccc2C(=O)O)c2cccc(Cl)c2C)cc1 | - | -7.1 | - | - | - | - | - | - | -
c1ccc(Nc2nc(NCC3CCCO3)c3ccccc3n2)cc1 (stereo not given) | - | -5.1 | - | - | - | 38% | - | - | -
CN(C)/C=C/C(=O)c1ccc([N+](=O)[O-])c(CS(=O)(=O)c2ccc(Cl)cc2)c1 | - | - | - | - | - | . | . | . | .
COc1ccccc1NC(=S)N/N=C/c1cccc(C)c1 | - | - | - | - | - | . | . | . | .
O=C(/C=C/c1ccc2c(c1)OCO2)Nc1ccc(Cl)cn1 | - | - | - | - | - | . | . | . | .
COC(=O)c1ccccc1NC(=O)c1ccc2c(c1)OCCCO2 | - | -10 | - | - | - | - | - | - | -
Cc1nc(N2CCCCCC2)c2ccccc2n1 | - | -4.7 | - | - | - | - | - | - | -
O=C(NCc1ccccc1)c1cccc(COc2cccc(Cl)c2)c1 | - | -4.56 | - | - | - | - | - | - | -
CCN(CC)S(=O)(=O)c1cc(C(=O)Nc2cc(C)[nH]n2)ccc1Cl | - | - | - | - | - | . | . | . | .
